Experimental findings from ChEMBL document CHEMBL1154317, “Discovery of a potent, metabolically stabilized resorcylic lactone as an anti-inflammatory lead” (Bioorg Med Chem Lett, 2009) are described below.

The subject of one data set is THP-1. In words: Antiinflammatory activity in human THP1 cells assessed as inhibition of LPS-induced TNFalpha production by PLAP reporter assay. The data set is classed as functional, cell-based. Summed up: (§1)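 Stably transfected PLAP reporter lines (TNFα-promoter/5'-UTR-PLAP in THP-1-33; β-actin-promoter-PLAP in B164), kept in RPMI1640 with 10% heat-inactivated endotoxin-free FBS and G418 1 mg/mL. Seeded at 1.0×10^4 cells/well, preincubated with compound 30 min, then stimulated with LPS 100 ng/ml (E. coli 0127:B08 or 011:B4). After 24-48 h, supernatant alkaline phosphatase activity read; IC50 reported.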

The nature of data set [1]: Antiinflammatory activity in human B164 cells assessed as inhibition of LPS-induced Actin production by PLAP reporter assay. Type of data set: functional, cell-based. Summed up:
as §1
For orientation: In a reporter assay the amount or activity of a reporter protein is the signal.

Data set [2] is described as follows: Clearance in BALB/c mouse at 3 mg/kg, iv. Type of data set: ADME, organism-based. Further details: dose 3 mg/kg, route intravenous. The following applies: in vivo. An outline of the steps: (§2)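 Single intravenous dose given to BALB/c mice. Parent drug levels were measured in plasma over time after dosing. CL, VDss, t1/2 and AUC were derived from these plasma levels. AUC is reported normalised to dose, […].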

Data set [3] in a line: Volume of distribution at steady state in BALB/c mouse at 3 mg/kg, iv. The data set is classed as ADME, organism-based. Further details: dose 3 mg/kg, route intravenous. The following applies: in vivo, read-out: Vdss. An outline of the steps: as §2
A short description of data set [4]: Half life in BALB/c mouse at 3 mg/kg, iv. Type of data set: ADME, organism-based. Set-up: route intravenous, dose 3 mg/kg. The conditions noted are these: in vivo. An outline of the steps: as §2
Data set [5] relates to Mus musculus. Kind of data set: Normalised AUC in BALB/c mouse at 3 mg/kg, iv. Type of data set: ADME, organism-based. Set-up: dose 3 mg/kg, route intravenous. The conditions noted are these: in vivo. Summed up:
as §2

The nature of data set [6]: Metabolic stability in mouse plasma after 2 hrs. The data set is classed as ADME, cell-free. The conditions noted are these: read-out: Stability. An outline of the steps:
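Compound at 50 μg/ml or 50 μM in freshly prepared heparinized mouse blood, incubated at 37 °C for 0, 30 and 120 min. Each sample extracted with MeOH containing 0.2% perchloric acid. Analyzed by reverse-phase HPLC, 30% acetonitrile in KH2PO4 buffer pH 3.5. Parent peak area at each time expressed as % of the 0 min area.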

Data set [7] is filed under the species Mus musculus. In words: Antiinflammatory activity in mouse assessed as inhibition of LPS-induced IL6 production. The data set is classed as functional, organism-based. An outline of the steps: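 Mice given compound together with LPS by tail-vein injection in 10% cyclodextrin. Blood collected 3 h later and plasma IL-6 measured by ELISA. Mean with SEM, n = 6-8. Compared against the LPS-treated control group by Dunnett's post hoc test, P<0.05.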

Data set [8] concerns U-937. In words: Antiinflammatory activity in human U937 cells assessed as inhibition of LPS-induced TNFalpha production by ELISA. Type of data set: functional, cell-based. Background: In an ELISA, binding on a coated surface is turned into a signal by an enzyme label.
For data set [9], the system named is U-937. Kind of data set: Antiinflammatory activity in human U937 cells assessed as inhibition of LPS-induced Actin production by ELISA. The data set is classed as functional, cell-based.

Calls of active or inactive are those of the source.

As to `COc1cc(O)c2c(c1)/C=C/C[C@H](O)[C@H](O)/C=C\[C@@H](C)CNC2=O`, the IC50 (commonly the concentration that inhibits the measured activity by half) in the data set with THP-1 is 0.259 µM; in data set [1] it was more than 10 µM.

Regarding `COc1cc(O)c2c(c1)/C=C/C[C@H](O)[C@H](O)/C=C(\F)[C@@H](C)[C@H](C)NC2=O`, the IC50 with THP-1 was 0.2 µM; in data set [1], more than 10 µM.

Take `COc1cc(O)c2c(c1)/C=C/C[C@H](O)[C@H](O)C(=O)/C=C\CCOC2=O`: the concentration for half-maximal inhibition (IC50) in the data set with THP-1 stood at 0.069 µM; in [1] it was 2.8 µM.

With `COc1cc(O)c2c(c1)/C=C/C[C@H](O)[C@H](O)C(=O)/C=C\C[C@H](C(F)(F)F)OC2=O`, the IC50 in the data set with THP-1 was determined as 0.031 µM; in data set [1], 1.33 µM.

For the molecule `COc1cc(O)c2c(c1)/C=C/C[C@H](O)[C@H](O)C(=O)/C=C\[C@@H](C)[C@H](C)OC2=O`, the IC50 was 0.136 µM in the data set with THP-1 and more than 10 µM in data set [1]. Moreover, the clearance – broadly, a measure of how efficiently the substance is removed, as volume per time – in data set [2] is 91.8 mL/min/kg. Besides, the Vd in data set [3] is 1.69 L/kg. Also, in data set [4], the half-life (as a rule, the time needed for the level to fall by half in the phase considered) is 3.44 h. In addition, in the data set on Mus musculus [5], the AUC/dose was 181 ng·h/mL/(mg/kg). Moreover, the remaining at 2 h in data set [6] was more than 80%. The inhibition result in the data set filed under Mus musculus [7] was “Active”.

As for `COc1cc(O)c2c(c1)/C=C/C[C@H](O)[C@H](O)C(=O)/C=C\[C@H](OC)[C@H](C)OC2=O`, the figures for the IC50 (in the data set on THP-1; in [1]) were 0.239 µM and 7.6 µM, respectively. Besides, the remaining at 2 h in data set [6] is 25%.

For `COc1cc(O)c2c(c1)/C=C/C[C@H](O)[C@H](O)/C=C\[C@@H](C)COC2=O`, the IC50 in the data set with THP-1 was 0.203 µM; in data set [1], more than 10 µM.

As for `COc1cc(O)c2c(c1)/C=C/C[C@H](O)[C@H](O)/C=C\[C@H](C)[C@H](C)OC2=O`, the IC50 was 1.14 µM with THP-1 and more than 10 µM in data set [1].

In the case of `COc1cc(O)c2c(c1)/C=C/C[C@H](O)[C@H](O)/C=C\[C@H](C)[C@@H](C)OC2=O`, the IC50 (in the data set on THP-1; in [1]) was more than 10 µM throughout.

As to `COc1cc(O)c2c(c1)/C=C/C[C@H](O)[C@H](O)C(=O)/C=C\C[C@@H](C)OC2=O`, the values for the IC50 (in the data set with THP-1; in data set [1]) were 1.05 µM and 7.07 µM, respectively.

As to `COc1cc(O)c2c(c1)/C=C/C[C@H](O)[C@H](O)/C=C\C(C)(C)COC2=O`, the IC50 (in the data set on THP-1; in data set [1]) was more than 10 µM each time.

Consider `COc1cc(O)c2c(c1)/C=C/C[C@@H](O)[C@@H](O)C(=O)/C=C\C[C@@H](C)OC2=O`, for which the IC50 in the data set with THP-1 was determined as 2.62 µM; in [1], 4.98 µM.

Consider `COc1ccc(CO[C@@H]2/C=C\C(=O)[C@@H](O)[C@@H](O)C/C=C/c3cc(OC)cc(O)c3C(=O)O[C@H]2C)cc1`, for which the figures for the IC50 (with THP-1; in data set [1]) were 0.888 µM and more than 10 µM, respectively.

Consider `CC[C@@H]1C/C=C\C(=O)[C@@H](O)[C@@H](O)C/C=C/c2cc(OC)cc(O)c2C(=O)O1`, for which the IC50 came out at 5.21 µM in the data set on THP-1 and 8.47 µM in data set [1].

`CC[C@@H]1/C=C\[C@@H](O)[C@@H](O)C/C=C/c2cc(OC)cc(O)c2C(=O)O[C@H]1C`: the inhibition entry in the data set with U-937 [8] and in the data set with U-937 [9] was “inactive” throughout.

With `COc1cc(O)c2c(c1)/C=C/C[C@H](O)[C@H](O)C(=O)/C=C\C[C@H](C)OC2=O`, the figures for the IC50 (in the data set with THP-1; in [1]) were 0.011 µM and 2.37 µM, respectively. This molecule gave a clearance in data set [2] of 710 mL/min/kg. Further, the Vd in data set [3] is 3.3 L/kg. For the same molecule, the half-life in data set [4] was 0.05 h. The AUC/dose in the data set with Mus musculus [5] was 23.8 ng·h/mL/(mg/kg). In addition, the remaining at 2 h in data set [6] was 2%.

Consider `COc1cc(O)c2c(c1)/C=C/C[C@H](O)[C@H](O)/C=C\[C@@H](CC(F)(F)F)[C@H](C)OC2=O`, for which the results for the IC50 (with THP-1; in data set [1]) were 9 µM and more than 10 µM, respectively.

Regarding `CC[C@H]1C/C=C\C(=O)[C@@H](O)[C@@H](O)C/C=C/c2cc(OC)cc(O)c2C(=O)O1`, the figures for the IC50 (with THP-1; in [1]) were 0.059 µM and 2.44 µM, respectively.

As for `COc1cc(O)c2c(c1)/C=C/C[C@H](O)[C@H](O)C(=O)/C=C\[C@@H]1CCC[C@@H]1OC2=O`, the IC50 was determined as 0.667 µM in the data set with THP-1 and 3 µM in data set [1]. The remaining at 2 h in data set [6] is 77%.

Turning to `COc1cc(O)c2c(c1)/C=C/C[C@H](O)[C@H](O)C(=O)C1CC1OC2=O` (stereo not given in full), the IC50 (in the data set with THP-1; in data set [1]) was more than 10 µM throughout.

`COc1cc(O)c2c(c1)/C=C/C[C@H](O)[C@H](O)C(=O)/C=C\C[C@H](c1ccccc1)OC2=O`: the results for the IC50 (with THP-1; in data set [1]) were 3.69 µM and 4.41 µM, respectively.

`COc1cc(O)c2c(c1)/C=C/C[C@H](O)[C@H](O)/C=C\[C@@H](Cc1ccccc1)[C@H](C)OC2=O`: the IC50 (in the data set on THP-1; in data set [1]) was more than 10 µM in each case.

Regarding `COc1cc(O)c2c(c1)/C=C/C[C@H](O)[C@H](O)C(=O)/C=C\[C@H]1CCC[C@H]1OC2=O`, the IC50 with THP-1 is 4 µM; in data set [1], more than 30 µM. Further, the remaining at 2 h in data set [6] turned out to be 34%.
